Converted amounts (≈) assume the structure as drawn.
These compounds were tested on SW-620 (assay: Cytotoxicity against human SW620 cells assessed as growth inhibition at 10 uM after 48 hrs by SRB assay). Conditions: SW-620, 48 h, read-out: GI.
Format: functional
Outline: (§1)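 NCI-60 one-dose primary screen run by the NCI Drug Evaluation Branch across the full 60-line panel. Single high-dose treatment with 48 h continuous drug exposure. Cell growth estimated by sulforhodamine B protein staining. Results given as percent growth of treated cells and expressed as percentage growth inhibition.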

Structure (SMILES) | inhibition of growth at 10 µM [%]
CCOC(=O)c1sc(NC(=O)c2cc(OC)c(OC)c(OC)c2)nc1C | < 10

The compounds below were run on HT-29 (assay: Cytotoxicity against human HT-29 cells assessed as growth inhibition at 10 uM after 48 hrs by SRB assay). Conditions: HT-29, 48 h, read-out: GI.
Format: functional
Outline: as §1

Structure (SMILES) | inhibition of growth at 10 µM [%]
CCOC(=O)c1sc(NC(=O)c2cc(OC)c(OC)c(OC)c2)nc1C | < 10

These compounds were tested on HCC 2998 (assay: Cytotoxicity against human HCC2998 cells assessed as growth inhibition at 10 uM after 48 hrs by SRB assay). Conditions: HCC 2998, 48 h, read-out: GI.
Format: functional
Outline: as §1

Structure (SMILES) | inhibition of growth at 10 µM [%]
CCOC(=O)c1sc(NC(=O)c2cc(OC)c(OC)c(OC)c2)nc1C | 42.7

What follows are compounds tested on NCI-H522 (assay: Cytotoxicity against human NCI-H522 cells assessed as growth inhibition at 10 uM after 48 hrs by SRB assay). Conditions: NCI-H522, 48 h, read-out: GI.
Format: functional
Outline: as §1

Structure (SMILES) | inhibition of growth at 10 µM [%]
CCOC(=O)c1sc(NC(=O)c2cc(OC)c(OC)c(OC)c2)nc1C | 32.6

What follows are compounds tested on NCI-H322M (assay: Cytotoxicity against human NCI-H322M cells assessed as growth inhibition at 10 uM after 48 hrs by SRB assay). Conditions: read-out: GI.
Format: functional
Outline: as §1

Structure (SMILES) | inhibition of growth at 10 µM [%]
CCOC(=O)c1sc(NC(=O)c2cc(OC)c(OC)c(OC)c2)nc1C | < 10

These compounds were tested on HOP-92 (assay: Cytotoxicity against human HOP92 cells assessed as growth inhibition at 10 uM after 48 hrs by SRB assay). Conditions: HOP-92, 48 h, read-out: GI.
Format: functional
Outline: as §1

Structure (SMILES) | inhibition of growth at 10 µM [%]
CCOC(=O)c1sc(NC(=O)c2cc(OC)c(OC)c(OC)c2)nc1C | 53.1

These compounds were tested on Pseudomonas aeruginosa (assay: Bactericidal activity against Pseudomonas aeruginosa ATCC 27853 after 18 hrs). Conditions: ATCC 27853, 18 h.
Format: functional
Outline: (§2)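 Continuation of the broth-dilution MIC test. A loopful from each tube without visible growth spread on a quarter of a Mueller-Hinton agar plate and incubated 18 h. Lowest concentration giving no growth on subculture taken as the MBC.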

Structure (SMILES) | MBC [µg/mL]
CCOC(=O)c1sc(NC(=O)c2cc(OC)c(OC)c(OC)c2)nc1C | 100 (≈ 263 µM)

These compounds were tested on Pseudomonas aeruginosa (assay: Antibacterial activity against Pseudomonas aeruginosa ATCC 27853 assessed as growth inhibition after 48 hrs by two-fold serial dilution assay). Conditions: ATCC 27853, 48 h.
Format: functional
Outline: (§3)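 Twofold serial broth dilution run on compounds giving inhibition zones of 13 mm or more. Organisms pre-grown in suitable broth at 37 °C, 24 h for bacteria and 48 h for fungi. Dilution series 200, 100, 50, 25, 12.5, 6.25. Each 5 mL tube inoculated with 0.1 mL and incubated 37 °C for 48 h. Tubes scored for presence or absence of growth.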

MIC [µg/mL] | Structure (SMILES)
50 (≈ 131 µM) | CCOC(=O)c1sc(NC(=O)c2cc(OC)c(OC)c(OC)c2)nc1C

These compounds were tested on Escherichia coli (assay: Bactericidal activity against Escherichia coli ATCC 25922 after 18 hrs). Conditions: ATCC 25922, 18 h.
Format: functional
Outline: as §2

Structure (SMILES) | MBC [µg/mL]
CCOC(=O)c1sc(NC(=O)c2cc(OC)c(OC)c(OC)c2)nc1C | 12.5 (≈ 32.9 µM)

These compounds were tested on Escherichia coli (assay: Antibacterial activity against Escherichia coli ATCC 25922 assessed as growth inhibition after 48 hrs by two-fold serial dilution assay). Conditions: ATCC 25922, 48 h.
Format: functional
Outline: as §3

MIC [µg/mL] | Structure (SMILES)
12.5 (≈ 32.9 µM) | CCOC(=O)c1sc(NC(=O)c2cc(OC)c(OC)c(OC)c2)nc1C

The compounds below were run on Bacillus spizizenii (assay: Bactericidal activity against Bacillus subtilis ATCC 6633 after 18 hrs). Conditions: ATCC 6633, 18 h.
Format: functional
Outline: as §2

Structure (SMILES) | MBC [µg/mL]
CCOC(=O)c1sc(NC(=O)c2cc(OC)c(OC)c(OC)c2)nc1C | 50 (≈ 131 µM)

Each compound was assayed on Bacillus spizizenii (assay: Antibacterial activity against Bacillus subtilis ATCC 6633 assessed as growth inhibition after 48 hrs by two-fold serial dilution assay). Conditions: ATCC 6633, 48 h.
Format: functional
Outline: as §3

MIC [µg/mL] | Structure (SMILES)
25 (≈ 65.7 µM) | CCOC(=O)c1sc(NC(=O)c2cc(OC)c(OC)c(OC)c2)nc1C

What follows are compounds tested on Staphylococcus aureus (assay: Bactericidal activity against Staphylococcus aureus ATCC 6538 after 18 hrs). Conditions: ATCC 6538, 18 h.
Format: functional
Outline: as §2

Structure (SMILES) | MBC [µg/mL]
CCOC(=O)c1sc(NC(=O)c2cc(OC)c(OC)c(OC)c2)nc1C | 6.25 (≈ 16.4 µM)

These compounds were tested on Staphylococcus aureus (assay: Antibacterial activity against Staphylococcus aureus ATCC 6538 assessed as growth inhibition after 48 hrs by two-fold serial dilution assay). Conditions: ATCC 6538, 48 h.
Format: functional
Outline: as §3

MIC [µg/mL] | Structure (SMILES)
6.25 (≈ 16.4 µM) | CCOC(=O)c1sc(NC(=O)c2cc(OC)c(OC)c(OC)c2)nc1C

What follows are compounds tested on Staphylococcus aureus (assay: Antibacterial activity against Staphylococcus aureus ATCC 6538 assessed as growth inhibition at 1 mg/mL after 24 hrs by agar-cup diffusion method). Conditions: ATCC 6538, 24 h, read-out: DIZ.
Format: functional
Outline: (§4)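 Agar-cup diffusion: 1 mL of 6 h broth culture seeded per 100 mL molten sterile agar at 45 °C and poured into plates. 8 mm cups cut, each filled with 0.1 mL of 1 mg/mL test solution. Incubated 37 °C for 24 h, 48 h for C. albicans. DMSO control per organism. Inhibition zone diameter in mm, mean of three measurements.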

Structure (SMILES) | zone of inhibition at 1000 µg/mL [mm]
CCOC(=O)c1sc(NC(=O)c2cc(OC)c(OC)c(OC)c2)nc1C | > 13

The compounds below were run on Pseudomonas aeruginosa (assay: Antibacterial activity against Pseudomonas aeruginosa ATCC 27853 assessed as growth inhibition at 1 mg/mL after 24 hrs by agar-cup diffusion method). Conditions: ATCC 27853, 24 h, read-out: DIZ.
Format: functional
Outline: as §4

Structure (SMILES) | zone of inhibition at 1000 µg/mL [mm]
CCOC(=O)c1sc(NC(=O)c2cc(OC)c(OC)c(OC)c2)nc1C | > 13

— ChEMBL document CHEMBL3124924, “Bifunctional ethyl 2-amino-4-methylthiazole-5-carboxylate derivatives: synthesis and in vitro biological evaluation as antimicrobial and anticancer agents” (2014)
